Compound activity deposited in PubChem by SRMLSC.
Shown is part of a subset that was picked to be rich in hits.
PTEN del growth – suppresses growth of cells with PTEN deletion; HCT116 PTEN-null viability, CellTiter-Glo, 60 h; stronger effect = lower value; viability, % at 10 µM; hit rate 1.2% among 140,000;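 active means viability at or below a set limit, 4 SD under the median of all tested compounds, cut at about 3.7% in these data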;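 further: PTEN knockout HCT116 line with beta catenin targeted HCT116 as companion control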
H69AR growth 86K – growth inhibitors of human H69AR lung tumor cells; H69AR lung tumor viability, ATP luminescence, 72 h; stronger effect = lower value; AID 598; hit rate 6% among 85,000; viability, % at 10 µM;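 active means viability at or below 40%; inactive means viability above 40%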;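 further: multidrug resistant small cell line overexpressing MRP-1 efflux transporter; 100% = mean luminescence of untreated control wells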
HUVEC inhibit – blocks proliferation of human endothelial cells. HUVEC proliferation, CellTiter-Glo luminescence, 72 h; stronger effect = lower value. viability, % at 10 µM (by protocol). hit rate 1.1% among 86,000. AID 648;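 active means viability at or below 30%; inactive means viability above 30%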;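 further: 100% = median luminescence of DMSO-only cell control wells on each plate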
HCT116 bCat-KO – beta-catenin-lacking colon tumor cell growth suppression; AID 818; viability, % at 10 µM; HCT116 beta-catenin knockout viability, CellTiter-Glo, 60 h; stronger effect = lower value; hit rate 1.5% among 140,000;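 active means viability at or under a set limit, the compound median less 4 SD, cut at about 6% in these data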;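 further: 0% = Hyamine 1622 control at 20 µM and 100% = untreated cell control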
Lung fibro prol – blocks proliferation of human lung fibroblasts; LL 47 human lung fibroblast viability, ATP luminescence; stronger effect = lower value; viability, % at 10 µM; hit rate 1.1% among 85,000;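 active means viability at or below 50% in the single dose screen; inactive means viability above 50%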;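 further: compound exposure lasted 72 h before the ATP readout; 100% = median luminescence of untreated cell-only wells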
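Times – overnight cell rest, 72 h compound treatment at 37 °C · Test system – human lung fibroblast line LL 47, low passage · Amount – 1,150 cells in each well · Controls – cell-only wells, no compound · Doses – 0.1% DMSO in all compound wells · Measured by – CellTiter-Glo luminescence · Buffer or medium – IMEM plus 15% FBS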
The depositor's hits bear a star; / = no result shown.

SMILES	PTEN del growth	H69AR growth 86K	HUVEC inhibit	HCT116 bCat-KO	Lung fibro prol
CC1CCCC(C)N1NC(=S)Nc1ccc(OC(F)F)cc1 (stereo not given)	89.0	/	/	79.8	/
CC(=O)c1c(C)[nH]c(C(=O)CSc2nnc(-c3ccccc3)n2Cc2ccc3c(c2)OCO3)c1C	100.2	20.2*	12.6*	110.7	82.2
COc1ccc(-c2nc(-c3cccs3)c(-c3cccs3)[nH]2)cc1O	83.2	46.8	82.6	92.8	100.2
CCn1cc(C(=O)OCC(=O)Nc2ccc(S(=O)(=O)N3CCCC3)cc2)c(=O)c2ccc(C)nc21	101.3	25.8*	90.6	97.6	87.9
O=C(c1ccco1)N1CCN(C(=O)c2cc(-c3ccncc3)nc3ccc(Br)cc23)CC1	/	38.6*	65.0	/	84.2
COC(=O)c1c(-c2ccc(Br)cc2)noc1N	37.7	29.2*	89.4	49.4	79.7
COc1cc(/C=N/NS(=O)(=O)c2ccc3ccccc3c2)ccc1OCCN1CCOCC1	96.3	/	/	84.5	/
CC(C)OCCCN1C(=O)c2[nH]nc(-c3ccccc3O)c2C1c1cccc(Cl)c1 (stereo not given)	18.8	6.5*	5.7*	40.4	86.1
O=C(c1cncc(Br)c1)N1CCc2ccccc2C1	91.9	65.3	78.9	105.8	101.9
Cc1[nH]c2ccccc2c1C1(O)C(=O)N(C(C)C)c2ccccc21 (stereo not given)	94.6	47.0	92.0	94.8	91.4
O=C(NCc1ccco1)c1nc2c(nnn2Cc2ccccc2Cl)c(=O)[nH]1	7.2	24.9*	14.2*	7.6	30.8*
CSc1nccc(Oc2cccc(C#N)c2)n1	101.5	/	/	105.9	/
N/C(=N\OC(=O)Nc1ccc(Cl)cc1)c1ncc(C(F)(F)F)cc1Cl	84.4	31.7*	66.7	78.0	106.0
Cc1ccccc1NCc1ccc(O)c2ncccc12	11.0	71.5	84.3	12.0	93.0
CN(Cc1ccc(-n2cccn2)cc1)C(=O)c1cnn2c1NC(c1ccco1)CC2C(F)(F)F (stereo not given)	71.6	74.0	99.7	60.8	103.7
CC(C)(C)c1cnnn1-c1ccc(C(=O)CCl)cc1	93.0	1.6*	40.0	101.9	15.6*
Cc1csc(NC(=O)c2cc3c(C)nn(Cc4ccccc4Cl)c3s2)n1	56.9	/	/	57.2	/
CC1OC23CCCCC2C(C#N)(C(=N)O3)C1(C#N)C#N (stereo not given)	95.4	66.1	94.0	99.8	98.1
O=C(CC1(O)C(=O)N(Cc2ccccc2Cl)c2ccccc21)c1ccco1 (stereo not given)	10.9	14.6*	68.2	12.1	95.5
Cc1nc(Nc2nc(CSc3ccc(Cl)cc3)cc(=O)[nH]2)nc2ccccc12	58.9	/	/	72.2	/
N#C/C(=C\c1ccc(N2CCOCC2)o1)c1ccccc1	64.5	/	/	57.1	/
Cc1cc(NCCCO)n2c(nc3ccccc32)c1C#N	98.2	/	/	104.2	/
Cc1ccc(S(=O)(=O)/C(C#N)=C/c2c(N3CCC(C(N)=O)CC3)nc3c(C)cccn3c2=O)cc1	94.3	80.5	74.5	94.7	91.2
CCC1Oc2ccc(C)cc2N(CC(=O)N(Cc2cccnc2)Cc2ccc(C)o2)C1=O (stereo not given)	77.9	58.2	88.9	75.8	97.0
N#Cc1cc2c(nc1SCC(=O)Nc1sc3c(c1C#N)CCC3)CCCCC2	75.4	19.6*	78.9	83.8	86.3
SMILES	PTEN del growth	H69AR growth 86K	HUVEC inhibit	HCT116 bCat-KO	Lung fibro prol
CCC1CCCCN1Cc1ccc(OC)c(C)c1C (stereo not given)	82.2	76.8	95.6	87.4	103.7
CC(NC(=O)CSc1nc2c(c(C(F)(F)F)n1)CCc1ccccc1-2)c1ccccc1 (stereo not given)	71.7	83.6	97.5	74.8	104.6
O=C(O)c1ccccc1C(=O)N(Cc1ccccc1)Cc1ccccc1	106.5	94.5	90.5	94.6	97.1
COC(=O)c1cc(=O)n(Cc2ccc3c(c2)OCO3)c(=Nc2ccccc2)s1	14.8	12.2*	53.8	20.8	89.0
CCOC(=O)c1ccccc1NC(=O)c1cccs1	84.9	95.1	79.5	87.8	95.0
Cc1sc2ncnc(Sc3nnc4sc5ccccc5n34)c2c1C	60.5	34.7*	97.0	57.8	93.0
O=C(COC(=O)c1ccc(S(=O)(=O)Nc2ccccc2)cc1)NCc1ccco1	97.8	/	/	100.1	/
N#C/C(=C\c1sc(N2CCOCC2)nc1-c1ccccc1)C(=O)Nc1cccc2ccccc12	2.3*	/	/	3.9*	/
O=c1c2cccnc2[nH]c(=S)n1CCC1=CCCCC1	69.4	38.0*	73.9	57.4	76.7
COc1ccc(OC)c(C(=O)C2COC(=O)C2)c1 (stereo not given)	38.3	25.6*	48.8	33.5	88.9
Cc1ccc(N2C(=O)/C(=C\c3ccc(C(C)C)cc3)N=C2SC2CCOC2=O)cc1 (stereo not given)	83.7	/	/	87.1	/
CCOc1cc2[nH]c(=S)n(CCCOC)c(=O)c2cc1OCC	95.0	71.4	88.6	95.7	96.4
Cc1ccc(-c2nc3ccccc3s2)cc1S(=O)(=O)N1CCCC1	63.7	32.4*	108.0	67.3	96.6
N#Cc1c(NC(=O)CSc2ncn[nH]2)sc2c1CCCCC2	85.0	28.2*	78.8	84.0	79.5
CC(NC(=O)c1cc(-c2ccc3c(c2)OCO3)nc2ccccc12)C(C)(C)C (stereo not given)	48.6	16.3*	76.7	38.3	72.4
S=c1[nH]nc(-c2ccc3c(c2)OCO3)n1-c1ccccc1	93.5	/	/	99.0	/
CCOC(=O)/C(=N\Nc1ccccc1)c1csc(Nc2ccc(C)cc2)n1	34.4	3.3*	25.2*	42.2	78.8
Cc1ccc2nc(SCC(=O)Nc3ccccc3N3CCOCC3)c(C#N)cc2c1	58.4	23.8*	44.4	57.5	95.0
Cc1cc(Cl)ccc1N1C(=O)CC(NNC(=O)c2cccnc2)C1=O (stereo not given)	97.2	/	/	88.9	/
COc1ccc(Cn2c(=O)[nH]c3cc(C(=O)Nc4ccc(N5CCN(C)CC5)cc4)ccc32)cc1	56.3	/	/	62.9	/
Cc1ccc(S(=O)(=O)N2CCN(C(=O)CN3CCOCC3)C2c2ccccc2)cc1 (stereo not given)	76.8	7.1*	79.9	81.2	98.5
COc1ccc(/C=N/Nc2nnc(-c3ccccc3)c(=O)[nH]2)cc1	2.9*	/	/	4.5*	/
O=[N+]([O-])c1ccc(Oc2cccc(Br)c2)c2ccncc12	8.8	18.4*	76.6	12.5	84.1
COc1ccc(S(=O)(=O)N2c3cc(Cl)ccc3Oc3nc4ccccc4nc32)cc1	13.0	29.0*	47.8	12.6	56.3
COc1ccc(Cl)cc1NC(=O)c1ccco1	95.1	83.0	79.6	89.0	93.6
CCOC(=O)c1c2ccc(OCC(=O)N/N=C/c3ccc(C)cc3)cc2n2ccccc12	1.6*	/	/	1.5*	/
CN(C)CCCN1c2ccccc2CCc2ccc(Cl)cc21	1.6*	95.7	59.0	1.7*	63.9
C/C(CCC12CC3CC(CC(C3)C1)C2)=N\NC(N)=S	51.6	12.9*	65.8	31.1	72.7
Cc1c(NC2=C(Cl)C(=O)N(c3ccccc3Cl)C2=O)c(=O)n(-c2ccccc2)n1C	90.5	/	/	91.1	/
